Data set [1] in a line: UV deprotection studies of 5′-O-TBS derivatives. In kind it is physicochemical. As to conditions: for DT1/2 (deprotection half-life time) at 302 nm / DT1/2 (deprotection half-life time) at 365 nm: 1 mM in methanol, 0.5 mW transilluminator, triplicate. Summed up: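 The test compound, in methanol at 1 mM in a scintillation vial, was irradiated with a 0.5 mW transilluminator at 302 or 365 nm. Aliquots taken at time intervals went to reverse-phase HPLC to follow loss of starting material and appearance of the deprotected product (loss of the 2-nitrobenzyl group). DT1/2 is the time at 50% deprotection, read from kinetic plots. Each compound was run in triplicate.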

For data set [2], the target named is T1, Bst DNA polymerase (Geobacillus stearothermophilus, UniProt P52026).
T1 sequence (P52026 289-876 limits assumed): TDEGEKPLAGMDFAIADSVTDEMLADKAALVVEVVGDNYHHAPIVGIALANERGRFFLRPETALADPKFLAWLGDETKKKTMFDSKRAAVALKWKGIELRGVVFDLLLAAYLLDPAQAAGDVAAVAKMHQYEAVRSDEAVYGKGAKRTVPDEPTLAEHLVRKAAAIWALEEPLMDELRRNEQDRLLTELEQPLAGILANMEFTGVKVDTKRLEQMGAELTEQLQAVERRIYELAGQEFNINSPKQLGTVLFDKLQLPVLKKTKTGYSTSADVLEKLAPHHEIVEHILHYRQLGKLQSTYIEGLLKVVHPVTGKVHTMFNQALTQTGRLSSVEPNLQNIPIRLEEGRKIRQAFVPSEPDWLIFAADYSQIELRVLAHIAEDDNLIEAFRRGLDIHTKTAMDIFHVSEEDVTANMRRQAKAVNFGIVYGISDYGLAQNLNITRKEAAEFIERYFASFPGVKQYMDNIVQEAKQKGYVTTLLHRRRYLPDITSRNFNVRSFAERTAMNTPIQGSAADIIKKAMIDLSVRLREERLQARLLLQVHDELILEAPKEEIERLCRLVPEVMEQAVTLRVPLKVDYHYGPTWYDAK
The data set can be described thus: Oligonucleotide template assay. The data set is classed as biochemical, Bacillus stearothermophilus. The settings on record: for Incorporation: Bst, five-base poly-thymidine template, high concentrations (100 μM).

The target in data set [3] is T2, DeepVent(exo−) DNA polymerase (Pyrococcus sp. GB-D, UniProt Q51334, D141A/E143A).
T2 sequence (Q51334 with tags, fused parts or gaps D141A/E143A): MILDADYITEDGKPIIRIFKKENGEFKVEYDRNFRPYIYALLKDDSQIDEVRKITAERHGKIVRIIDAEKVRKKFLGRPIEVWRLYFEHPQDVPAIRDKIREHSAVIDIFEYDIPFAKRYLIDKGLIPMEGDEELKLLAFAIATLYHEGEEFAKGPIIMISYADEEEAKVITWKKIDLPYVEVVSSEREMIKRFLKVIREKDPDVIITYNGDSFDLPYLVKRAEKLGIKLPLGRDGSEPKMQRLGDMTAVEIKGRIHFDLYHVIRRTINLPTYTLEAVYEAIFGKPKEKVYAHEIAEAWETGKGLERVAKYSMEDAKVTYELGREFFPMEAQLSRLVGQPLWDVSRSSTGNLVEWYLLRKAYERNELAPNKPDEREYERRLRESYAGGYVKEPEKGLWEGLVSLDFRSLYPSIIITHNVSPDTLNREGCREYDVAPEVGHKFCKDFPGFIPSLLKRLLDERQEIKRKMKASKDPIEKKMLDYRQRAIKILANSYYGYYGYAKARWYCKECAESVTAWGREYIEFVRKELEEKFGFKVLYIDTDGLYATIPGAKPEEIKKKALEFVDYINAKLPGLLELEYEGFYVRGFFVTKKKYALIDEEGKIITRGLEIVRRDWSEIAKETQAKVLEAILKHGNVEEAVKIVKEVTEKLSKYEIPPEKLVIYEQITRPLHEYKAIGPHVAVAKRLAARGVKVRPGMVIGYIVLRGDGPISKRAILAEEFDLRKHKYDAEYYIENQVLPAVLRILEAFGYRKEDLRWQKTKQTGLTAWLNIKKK
The data set can be described thus: PEP. In kind it is biochemical, Pyrococcus species GB-D.

The target in data set [4] is T1, Bst DNA polymerase. The data set can be described thus: PEP. The data set is classed as biochemical, Bacillus stearothermophilus.
Data set [5] has as its target T3, Vent(exo−) DNA polymerase (Thermococcus litoralis, UniProt P30317, D141A/E143A).
T3 sequence (P30317 with tags, fused parts or gaps D141A/E143A): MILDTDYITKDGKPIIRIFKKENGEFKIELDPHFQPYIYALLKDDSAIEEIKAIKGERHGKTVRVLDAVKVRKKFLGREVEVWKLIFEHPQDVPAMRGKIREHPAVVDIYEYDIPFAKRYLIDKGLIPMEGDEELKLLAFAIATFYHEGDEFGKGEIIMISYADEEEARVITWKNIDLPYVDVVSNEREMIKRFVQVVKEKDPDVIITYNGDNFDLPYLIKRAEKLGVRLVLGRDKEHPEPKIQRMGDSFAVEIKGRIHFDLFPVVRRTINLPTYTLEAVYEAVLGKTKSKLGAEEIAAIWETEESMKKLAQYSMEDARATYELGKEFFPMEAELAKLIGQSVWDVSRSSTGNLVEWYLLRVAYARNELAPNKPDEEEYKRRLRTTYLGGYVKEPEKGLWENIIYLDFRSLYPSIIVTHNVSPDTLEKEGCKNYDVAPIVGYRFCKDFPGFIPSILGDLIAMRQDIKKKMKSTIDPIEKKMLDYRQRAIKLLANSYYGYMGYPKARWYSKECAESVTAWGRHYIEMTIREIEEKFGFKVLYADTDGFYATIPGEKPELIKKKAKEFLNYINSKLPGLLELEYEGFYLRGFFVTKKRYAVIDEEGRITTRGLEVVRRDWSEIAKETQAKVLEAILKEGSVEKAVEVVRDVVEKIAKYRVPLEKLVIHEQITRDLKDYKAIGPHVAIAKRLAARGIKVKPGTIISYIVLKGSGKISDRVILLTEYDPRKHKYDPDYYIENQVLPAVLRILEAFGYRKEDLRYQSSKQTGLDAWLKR
The data set can be described thus: PEP. In kind it is biochemical.

Data set [6] addresses T3, Vent(exo−) DNA polymerase. The settings on record: screening with eight different DNA polymerases; cited from earlier work.

As to `CC(C)(C)[Si](C)(C)OC[C@H]1O[C@@H](n2cnc3c(N(Cc4ccccc4[N+](=O)[O-])Cc4ccccc4[N+](=O)[O-])ncnc32)C[C@@H]1O` [IIb, N^6, N^6-Bis-(2-nitrobenzyl)-5’-O-tert-butyldimethylsilyl-2’deoxyadenosine], the “Deprotection rate relative to compound Ib” value in data set [1] (faster than Ib at both deprotection wavelengths (302 and 365 nm)) is “approximately 3 fold”. As for `CC(C)(C)[Si](C)(C)OC[C@H]1O[C@@H](n2cnc3c(N)ncnc32)C[C@@H]1OCc1ccccc1[N+](=O)[O-]` [Compound Ib, 5’-O-tert-Butyldimethylsilyl-3’-O-(2-nitrobenzyl)-2’-deoxyadenosine], in data set [1], the “DT1/2 (deprotection half-life time) at 302 nm” value turned out to be 1 min and the “DT1/2 (deprotection half-life time) at 365 nm” value was determined as 2.53 min.

`Nc1ncnc2c1ncn2[C@H]1C[C@H](OCc2ccccc2[N+](=O)[O-])[C@@H](COP(=O)(O)OP(=O)(O)OP(=O)(O)O)O1` [Ic, 3’-O-(2-Nitrobenzyl)-2’-deoxyadenosine-5’-triphosphate]: in data set [2], the “Activity by DNA polymerase incorporation assays” value is “inactive” and the Incorporation entry is listed as “did not show significant incorporation”. For `O=[N+]([O-])c1ccccc1CN(Cc1ccccc1[N+](=O)[O-])c1ncnc2c1ncn2[C@H]1C[C@H](O)[C@@H](COP(=O)(O)OP(=O)(O)OP(=O)(O)O)O1` [IIc, N^6, N^6-Bis-(2-nitrobenzyl)-2’-deoxyadenosine-5’-triphosphate], in data set [2], the “Activity by DNA polymerase incorporation assays” value is “inactive” and the Incorporation result is on record as “did not show significant incorporation”. `CC(C)(C)[Si](C)(C)OC[C@H]1O[C@@H](n2cnc3c(NCc4ccccc4[N+](=O)[O-])ncnc32)C[C@@H]1O` [IIIb, N^6-(2-Nitrobenzyl)-5’-O-tert-butyldimethylsilyl-2’-deoxyadenosine]: in data set [1], the “DT1/2 (deprotection half-life time) at 302 nm” value is 0.767 min and the “DT1/2 (deprotection half-life time) at 365 nm” value came out at 2.4 min. Regarding `Nc1ncnc2c1ncn2[C@H]1C[C@H](O)[C@@H](COP(=O)(O)OP(=O)(O)OP(=O)(O)O)O1` [dATP, 2′-Deoxyadenosine triphosphate], the IC50 (as a rule, the point on the concentration scale where inhibition reaches its midpoint) in data set [3] was 2.8 ± 0.2 nM; in data set [4], 1.2 ± 0.1 nM; in data set [5], 1.6 ± 0.2 nM. Take `C=CCO[C@H]1C[C@H](n2cnc3c(N)ncnc32)O[C@@H]1COP(=O)(O)OP(=O)(O)OP(=O)(O)O` [3′-O-allyl-dATP]: the “Activity as polymerase substrate” value in data set [6] is “limited activity at high micromolar concentrations”.

Source of the values: PMC2095803 (Nucleic Acids Research, 2007).
